A short description of the data set: Toxicity liver stage against HepG2, at 10uM. The data set is classed as cell-based. More on the design: test concentration 10 uM, cell line HepG2-A16-CD81EGFP. As to conditions: human, HepG2-A16-CD81EGFP cells; read-out: INHIBITION
Summed up: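 Uninfected HepG2-A16-CD81EGFP cells, 3 × 10^3 per well, 1536-well, plated on prespotted compound at 10 μM final, parasite-free screening media added to match infected plates; puromycin 10 μM positive, DMSO 0.5% negative; run in parallel with 48 h PbLuc assay at 37 °C, 5% CO2; viability by CellTiter-Glo luminescence, normalized to controls.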
For the compound `CSc1ccc(C(C(=O)O)N2CCOCC2)cc1` (stereo unspecified), the cytotoxicity at 10 µM was 0.324%.

In the case of `CC(=O)Nc1ccc(F)c(S(=O)(=O)NC(C)(C)C)c1`, the cytotoxicity at 10 µM was found to be 1.15%. As for `CCc1nc(CN(C)C2CCN(Cc3ccc(C#N)cc3F)C2)no1` (stereo unspecified), the figure is -7.12%; as for `CN(Cc1ccc(Cl)s1)C(=O)CN(C)C1CCc2ccccc21` (stereo unspecified), 18.1%. As for `COc1ncccc1C(=O)Nc1nc2c(s1)CN(S(=O)(=O)C1CC1)CC2`, the figure is -9.04%; as for `Cc1ccccc1CC(C)(C)NC(=O)CCOc1cccc(C(N)=O)c1`, -4.07%; as for `NC(=O)NCC1CCCCN1C(=O)c1ccc(Br)s1` (stereo unspecified), -0.147%.

For `c1cnc(N2CCC3(COCc4cnc(-c5cccnc5)nc43)C2)nc1` (stereo unspecified), the cytotoxicity at 10 µM is 2.57%. For `Cn1ncc(C(=O)O)c1C(=O)Nc1nc2ccc(Br)cc2s1`, the cytotoxicity at 10 µM is 12.5%. The figure for `CCNC(=O)N1CCC2(CC1)CCn1c(-c3ccccc3)cnc12` is -8.19%; for `O=C(CNc1cc(F)ccc1OCC1CCCO1)N1CCOCC1` (stereo unspecified) it is -12.6%. As for `c1cc(CN2CC[C@H]3O[C@@H](COCC4CCOCC4)CC[C@H]32)ccn1`, the figure is -69.8%. As for `CS(=O)(=O)NCCNC(=O)NC1(c2ccc(F)cc2)CCCC1`, the figure is -1.44%; as for `Cc1ccc(CN(C)Cc2ncc(C(C)(C)C)o2)o1`, -6.58%.

Turning to `c1c2c(nn1CC1CCOCC1)C(CNC1CCOCC1)OCC2` (stereo unspecified), the cytotoxicity at 10 µM was found to be 5.83%. As for `O[C@@H]1CN(Cc2cccnc2)C[C@H]1Oc1ccccc1`, the figure is -23.2%; as for `CCC[C@@H]1CN(Cc2ccccc2-c2ccco2)C[C@H]1NC(C)=O`, 20.9%; as for `O=C(O)c1ccccc1-c1ccc(CN2CCCC(O)C2)cc1` (stereo unspecified), -9.16%. As for `CCCS(=O)(=O)N1C[C@@H]2CN(Cc3cnn(C)c3)CCO[C@@H]2C1`, the figure is 0.835%. On to `COC(=O)[C@@H]1C[C@H](NC(=O)c2cc(=O)[nH]c3ccc(C)cc23)CN1C`, for which the cytotoxicity at 10 µM stood at 6.46%. The figure for `OCCOc1cc(F)ccc1NCc1nc(-c2cccs2)no1` is -46.1%; for `Clc1ccc(CN(CCN2CCOCC2)Cc2cccnc2)c(Cl)c1` it is -4.25%; for `CCCC(C)N(C)C(=O)c1nc(S(C)(=O)=O)n2ccccc12` (stereo unspecified) it is -8.16%. As to `Cc1[nH]c2ccccc2c1-c1ccnc(NC[C@H](O)CO)n1`, the cytotoxicity at 10 µM was determined as 8.9%. For the compound `CN1CCc2c(C#N)c(NCCN3CCOCC3)n3cnnc3c2C1`, the cytotoxicity at 10 µM was -2.84%. The figure for `c1ccc(COC[C@H]2CC[C@H]3[C@H](CCN3c3ncccn3)O2)nc1` is -78%; for `O=C1CCCN1Cc1ncn2c1CN(C(=O)C1CC=CC1)CCC2` it is 6.4%. The figure for `CC(=O)N1C[C@H]2CC[C@@H](C1)N(S(=O)(=O)c1ccc(C#N)cc1Cl)C2` is 1.33%; for `CCN(CC)Cc1cnc2n1CCN(Cc1c(C)noc1C)CC2` it is 11.2%. With `COc1ccc(C(=O)N2CCC(Oc3cccc(C)c3)(C(=O)O)CC2)o1`, the cytotoxicity at 10 µM was found to be 9.24%. As for `COC(=O)c1cccc(NC(=O)CN2CCN(S(C)(=O)=O)CC2)c1`, the cytotoxicity at 10 µM was determined as 11.3%. Consider `COC(=O)c1cccc(C(=O)N2CCN(c3cccc(C)c3C)CC2)n1`, for which the cytotoxicity at 10 µM is 79.9%. As for `NC(=O)COc1ccc(CN2CCC(O)(CN3CCCCC3)C2)cc1Cl` (stereo unspecified), the cytotoxicity at 10 µM was -1.73%.

For `Cn1nc(C(=O)NC2CCCC2)cc1NC(=O)C1CC1`, the cytotoxicity at 10 µM was determined as 0.754%.

Turning to `O=C1CC2(CCN(CCO)C2)CN1c1cccc(F)c1` (stereo unspecified), the cytotoxicity at 10 µM is -149%.

With `OCCNc1nccc(-c2cn3nccc3nc2C2CCCCC2)n1`, the cytotoxicity at 10 µM was -0.085%. Consider `COCCCC1(CO)CCCN(CCS(C)(=O)=O)C1` (stereo unspecified), for which the cytotoxicity at 10 µM is -16%. As for `O=C1CCOCCN1Cc1ccc(Cl)c(F)c1`, the figure is -3.31%; as for `Cc1c(NCc2cccc(C#N)c2)cccc1S(=O)(=O)NC1CC1`, 42.5%; as for `CN(C)[C@@H]1CN(C(=O)Cc2cccs2)[C@@H]2CCCO[C@H]12`, 5.93%. Consider `Cc1cc(N(C)C)nc(C2(C)CCNCC2)n1`, for which the cytotoxicity at 10 µM was 7.79%. As for `O=C1CC(c2cccs2)Cc2[nH]c(=O)c(C(=O)NC3CCCC3)cc21` (stereo unspecified), the figure is 80.5%. As for `CCN(C(C)=O)c1nc(CN2CCCCC2Cn2cncn2)cs1` (stereo unspecified), the figure is -5.4%. As for `Cn1ncnc1-c1ccnc(NCCCc2ccncc2)n1`, the figure is -1.41%; as for `CCN1CCC(NC(=O)CN2CCc3c(ncn3C3CC3)C2)CC1`, -4.8%; as for `Cn1cc(-c2csc(N3CCSCC3)n2)cn1`, -1.31%. Regarding `CC(c1cccnc1)N(C)Cc1csc(-c2ccccn2)n1` (stereo unspecified), the cytotoxicity at 10 µM was -10.4%. Consider `Fc1ccc(Cc2cccc(C3CCN(C4CCOCC4)CC3)n2)cc1`, for which the cytotoxicity at 10 µM was found to be 4.3%. As for `C[C@@H]1CN(c2nc(N)nc3c2CCC3)C[C@]1(C)O`, the figure is 4.6%; as for `CN(CC1CCCC1)C(=O)c1cn(C)nc1-c1cccnc1`, -0.0402%; as for `CN(CCC#N)C(=O)CCOc1cccc(F)c1`, -2.46%. The figure for `Cc1nc(C(=O)N2CC(C)Sc3ccccc32)cs1` (stereo unspecified) is -3.71%; for `CCc1nccn1-c1cccc(C2CCN(C(=O)COC)CC2)n1` it is -14.9%. `Cn1ccnc1-c1cccc(NC(=O)NCCN2CCOCC2)c1`: the cytotoxicity at 10 µM was -7.85%. As for `CSc1nsc(NC(=O)N(C)Cc2ccc3c(c2)OCO3)n1`, the figure is -10.4%.

Regarding `Cc1cnn(CCNCC(=O)NCc2ccccc2)c1`, the cytotoxicity at 10 µM was -4.25%.

For the compound `O=C(NCc1ccncc1)Nc1cc(C(F)(F)F)c[nH]c1=O`, the cytotoxicity at 10 µM was -9.86%.

For `CCc1ccc(CN2CC[C@@H]3NC(=O)CC[C@@H]32)o1`, the cytotoxicity at 10 µM is 3.06%. As for `c1ccc(CN2Cc3nccn3CC(Cn3cccn3)C2)nc1` (stereo unspecified), the figure is -105%; as for `COCCNc1ccc(CC2CCNC2)cn1` (stereo unspecified), 9.33%; as for `COC(=O)c1cccc(C(=O)NCc2ccc3c(c2)CCCN3C)c1`, -11.7%.

For the compound `Cc1cc(N2CCC(N(C)C(=O)c3cccs3)CC2)nc(C)n1`, the cytotoxicity at 10 µM worked out at 6.74%. `Cc1cc(NCCSc2nccn2C)n2nc(C)c(C)c2n1`: the cytotoxicity at 10 µM amounted to 9.75%. The figure for `CN(Cc1ccc(F)cc1)C(=O)CN1CCOC(Cn2cccn2)C1` (stereo unspecified) is 2.2%. The figure for `CC(c1cccs1)N(C)Cc1cnc(-c2ccccn2)nc1` (stereo unspecified) is -6.3%.

Consider `Cc1nn(C)cc1NC(=O)CC1CCN(CCc2ccccc2)CC1`, for which the cytotoxicity at 10 µM was -4.92%. The figure for `COc1cc2c(c(OC)c1OC)CCN(CCn1cncn1)CC2` is 11.5%; for `CCOCC(=O)N1CCC(Oc2ccc(Cl)cn2)CC1` it is 7.39%. As for `COCCN(CCOC)C(=O)c1ccn(-c2ccccc2Cl)n1`, the figure is -1.59%; as for `O=C(NC1CC1)N1C[C@H]2CN(Cc3cccc(F)c3)C(=O)[C@H]2C1`, -70.5%; as for `O=C(c1ccncc1)N1CCN2C[C@H](Oc3cncnc3)C[C@H]2C1`, 8.7%.

Turning to `CS(=O)(=O)NC[C@H]1Cn2c(-c3ccccc3)cnc2CO1`, the cytotoxicity at 10 µM is -2.96%.

On to `Clc1cnccc1NCc1cccc(COC2CCOCC2)c1`, for which the cytotoxicity at 10 µM was 53.9%. The figure for `COc1ccccc1S(=O)(=O)N1CCN(C)[C@@H]2CS(=O)(=O)C[C@@H]21` is 19.3%; for `COc1cccc(OCC2CCCN(C(=O)CCc3cc(O)no3)C2)c1` (stereo unspecified) it is 0.611%. The figure for `CN1C[C@@H](NC(=O)C2CC2)C[C@H]1c1nc(-c2cnccn2)no1` is 0.611%; for `CC(C)(C)C(=O)NCCC(=O)NC(C)(C)c1ccc2c(c1)OCO2` it is -1.26%; for `O=C(Cc1ccco1)N1CCC2(CCOCC2COCC2CC2)CC1` (stereo unspecified) it is 4.65%. Consider `O=C(C1=COCCO1)N1CC(Oc2nc3c(C(F)(F)F)cccc3s2)C1`, for which the cytotoxicity at 10 µM is 36%. The figure for `CCC(=O)N1CCN(Cc2cc(-c3ccncc3)nn2C)CC1` is 4.24%; for `COc1ccc(-c2ccnc3nc(N4CCCCC4)[nH]c(=O)c23)cc1` it is 5.31%; for `Cc1csc([C@@H]2C[C@@H]3CCN(C(=O)c4ccnnc4)C[C@H]3O2)n1` it is 4.49%. As for `Cc1ccc(CN(CCN(C)C)Cc2nc3ccccc3[nH]2)s1`, the cytotoxicity at 10 µM is 3.34%. The figure for `COc1ccccc1-c1cc(C(F)(F)F)c2c(C)nn(CC(=O)O)c2n1` is 5.25%; for `CC(C)(C)c1c[nH]c([C@@H]2COCCN2C2CCOCC2)n1` it is -5.8%; for `CCc1c(C)[nH]c(C(C)(C)N)nc1=O` it is -11%.

Regarding `CC(CCc1ccc(O)cc1)NC1CCN(S(C)(=O)=O)CC1` (stereo unspecified), the cytotoxicity at 10 µM turned out to be 1.46%. As for `Cc1nc(C)c(C(=O)Nc2cnn(CC(=O)NC3CCCC3)c2)s1`, the figure is -3.33%; as for `N#CC1(NC(=O)COc2cc(Cl)cc(Cl)c2)CCOCC1`, -2.53%; as for `Clc1ccc(CNc2cnn(CCN3CCOCC3)c2)cc1Cl`, 3.2%. As for `CCS(=O)(=O)NC1CCCN(Cc2ccn(C)c(=O)c2)C1` (stereo unspecified), the figure is -1.82%; as for `COc1ccc(CN2CCOC(CCc3ccnc(N)c3)C2)cc1` (stereo unspecified), 13.3%; as for `CCc1noc(C(C)N2CCN(CCN3CCCC3=O)CC2)n1` (stereo unspecified), -9.37%. As for `CCc1nc(CCNC(=O)NC2CC2)sc1C`, the figure is -14.4%; as for `CC1CNC(=O)CCN1Cc1cc(O)c2cccc(F)c2n1` (stereo unspecified), -4.5%.

In the case of `CSc1nccc(N2CCN(C)C3(CCNC(=O)CC3)C2)n1` (stereo unspecified), the cytotoxicity at 10 µM came out at 18.7%.

The values are drawn from ChEMBL document CHEMBL4513216, “Probing the Open Global Health Chemical Diversity Library for Multistage-Active Starting Points for Next-Generation Antimalarials” (ACS Infect Dis, 2020).
